Reference: ChEMBL document CHEMBL2016495, “Design and synthesis of potent, isoxazole-containing renin inhibitors” (Bioorg Med Chem Lett, 2012)

Assays:
[1] = molecular target: Voltage-gated inwardly rectifying potassium channel KCNH2 (Homo sapiens, UniProt Q12809); assay: Binding affinity to human Erg
Cytochrome P450 3A4 = Cytochrome P450 3A4 (Homo sapiens, UniProt P08684); assay: Reversible inhibition of CYP3A4-mediated conversion of testosterone to 6-beta-hydroxy-testosterone after 30 mins; format: ADME
Sequence of Cytochrome P450 3A4 (P08684 whole entry): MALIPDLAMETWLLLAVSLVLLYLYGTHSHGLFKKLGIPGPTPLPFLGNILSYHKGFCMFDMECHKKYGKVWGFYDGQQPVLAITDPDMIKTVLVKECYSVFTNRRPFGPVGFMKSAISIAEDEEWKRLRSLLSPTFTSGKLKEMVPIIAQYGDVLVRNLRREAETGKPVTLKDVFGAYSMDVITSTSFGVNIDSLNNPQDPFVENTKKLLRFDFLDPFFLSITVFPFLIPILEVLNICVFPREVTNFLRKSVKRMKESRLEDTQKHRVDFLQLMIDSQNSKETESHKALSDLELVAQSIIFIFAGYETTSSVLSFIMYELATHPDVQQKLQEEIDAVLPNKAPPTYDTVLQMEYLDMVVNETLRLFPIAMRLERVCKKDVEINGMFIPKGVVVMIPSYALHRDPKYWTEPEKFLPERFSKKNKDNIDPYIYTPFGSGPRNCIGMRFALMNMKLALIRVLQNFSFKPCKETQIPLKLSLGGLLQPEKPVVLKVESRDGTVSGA

CYP3A4 = CYP3A4 (Homo sapiens, UniProt P08684); assay: Inhibition of CYP3A4 assessed as time dependent inhibition of conversion of testosterone to 6-beta-hydroxy-testosterone at 10 uM; format: ADME; conditions: probe testosterone
Sequence of CYP3A4 (P08684 whole entry): as above

Renin [2] = molecular target: T1, Renin (Homo sapiens, UniProt P00797); assay: Inhibition of human recombinant renin using QXL520-Lys-His-Pro-Phe-His-Leu-Val-Ile-His-Lys-(5-FAM) as substrate pretreated for 10 mins measured after 1 hr by fluorescence analysis in presence of human plasma
T1 sequence (P00797 whole entry): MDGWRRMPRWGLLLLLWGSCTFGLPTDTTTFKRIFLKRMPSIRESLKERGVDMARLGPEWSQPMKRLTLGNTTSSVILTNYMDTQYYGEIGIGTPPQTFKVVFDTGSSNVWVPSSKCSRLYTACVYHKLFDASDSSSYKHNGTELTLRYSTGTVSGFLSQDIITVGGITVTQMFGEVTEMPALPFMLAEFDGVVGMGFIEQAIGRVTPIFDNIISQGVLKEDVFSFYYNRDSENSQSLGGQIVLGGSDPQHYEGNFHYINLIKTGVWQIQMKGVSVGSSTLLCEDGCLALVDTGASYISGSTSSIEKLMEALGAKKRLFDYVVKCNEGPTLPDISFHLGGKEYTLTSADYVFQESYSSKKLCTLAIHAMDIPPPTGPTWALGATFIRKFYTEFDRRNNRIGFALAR

Renin [3] = molecular target: T1, Renin; assay: Inhibition of human recombinant renin using DNP-Lys-His-Pro-Phe-His-Leu-Val-Ile-His-D,L-Amp as substrate after 3 hrs by fluorescence analysis
Summary of the method: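 Recombinant human renin at 100 pM, with or without inhibitor, and 6 µM Q-FRET substrate in 50 mM MOPS, 100 mM NaCl, pH 7.4, 0.002% Tween. Incubated at 37 °C for 3 h. Fluorescence (ex 328 / em 388 nm) was read at 0 and 3 h.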

[4] = Oral bioavailability in Sprague-Dawley rat at 3 mg/kg; format: ADME, organism-based; conditions: in vivo
Summary of the method: (§1)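 Rats dosed orally at 3 mpk as a solution in 0.5% methyl cellulose.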

[5] = Clearance in Sprague-Dawley rat at 3 mg/kg, po and 0.5 mg/kg, iv; format: ADME, organism-based; conditions: in vivo
[6] = Half life in Sprague-Dawley rat at 3 mg/kg, po and 0.5 mg/kg, iv; format: ADME, organism-based; conditions: in vivo; summary of the method: as §1
[7] = Volume of distribution at steady state in Sprague-Dawley rat at 3 mg/kg, po and 0.5 mg/kg, iv; format: ADME, organism-based; conditions: in vivo, read-out: Vdss
Rattus norvegicus [8] = assay: Antihypertensive activity in double transgenic rat assessed as decrease in blood pressure at 3 mg/kg, po; format: functional
[9] = AUC in Sprague-Dawley rat at 3 mg/kg, po; format: ADME, organism-based; parameters: dose 3 mg/kg, route oral; conditions: plasma; summary of the method: as §1
Rattus norvegicus [10] = assay: Antihypertensive activity in double transgenic rat assessed as duration of decrease in blood pressure at 3 mg/kg, po; format: functional

Sequence of Voltage-gated inwardly rectifying potassium channel KCNH2 (Q12809 whole entry): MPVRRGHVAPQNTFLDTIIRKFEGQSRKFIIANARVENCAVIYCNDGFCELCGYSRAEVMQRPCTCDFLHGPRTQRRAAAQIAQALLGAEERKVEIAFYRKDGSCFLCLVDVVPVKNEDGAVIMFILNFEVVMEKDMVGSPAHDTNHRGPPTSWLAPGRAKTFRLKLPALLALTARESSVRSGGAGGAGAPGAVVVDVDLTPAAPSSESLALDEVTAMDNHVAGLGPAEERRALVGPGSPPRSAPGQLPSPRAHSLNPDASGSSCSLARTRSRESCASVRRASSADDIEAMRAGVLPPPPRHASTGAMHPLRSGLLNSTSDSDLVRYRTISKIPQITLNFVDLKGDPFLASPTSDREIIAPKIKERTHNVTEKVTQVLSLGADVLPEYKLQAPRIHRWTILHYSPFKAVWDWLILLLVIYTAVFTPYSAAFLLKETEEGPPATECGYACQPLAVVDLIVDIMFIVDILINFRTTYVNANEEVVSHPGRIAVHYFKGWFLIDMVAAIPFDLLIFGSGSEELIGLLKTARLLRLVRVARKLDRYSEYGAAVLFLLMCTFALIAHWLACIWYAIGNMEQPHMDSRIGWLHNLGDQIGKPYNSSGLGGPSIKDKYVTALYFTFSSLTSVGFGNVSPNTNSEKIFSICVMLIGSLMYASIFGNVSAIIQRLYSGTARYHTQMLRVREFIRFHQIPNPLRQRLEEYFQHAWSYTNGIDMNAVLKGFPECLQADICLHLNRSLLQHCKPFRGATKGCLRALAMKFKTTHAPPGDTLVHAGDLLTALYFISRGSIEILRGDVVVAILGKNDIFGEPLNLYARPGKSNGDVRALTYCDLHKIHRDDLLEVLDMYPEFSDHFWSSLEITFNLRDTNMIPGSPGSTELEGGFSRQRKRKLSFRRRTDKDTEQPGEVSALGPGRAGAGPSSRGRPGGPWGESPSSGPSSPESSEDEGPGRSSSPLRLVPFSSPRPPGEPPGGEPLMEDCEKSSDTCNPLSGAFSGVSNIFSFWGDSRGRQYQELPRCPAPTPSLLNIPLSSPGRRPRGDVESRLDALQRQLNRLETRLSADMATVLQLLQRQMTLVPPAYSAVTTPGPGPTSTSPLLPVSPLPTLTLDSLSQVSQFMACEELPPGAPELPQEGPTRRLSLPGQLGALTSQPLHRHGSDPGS

Row | Compound | IC50 (Cytochrome P450 3A4) [µM] | inhibition at 10 µM (CYP3A4) [%] | IC50 (Renin [3]) [nM] | Ki [1] [µM] | further results
1 | CC(=O)NCCc1ccccc1-c1onc([C@H]2CNCC[C@]2(O)c2ccc(F)c(F)c2)c1C(C)O (stereo partly drawn) | > 50 | 48 |  |  | 
2 | CC(=O)NCCc1ccccc1-c1onc([C@H]2CNCC[C@]2(O)c2ccc(F)c(F)c2)c1Cl | > 50 | 74 | 0.73 |  | 
3 | COC[C@H](C)COCc1ccc([C@@]2(O)CCNC[C@@H]2c2noc(-c3ccccc3CCNC(C)=O)c2Br)cc1 | 29 | 10 | 0.26 | 31.2 | bioavailability [4]: 18%; clearance [5]: 7.44 L/h/kg; half-life [6]: 1.4 h; Vd [7]: 12 L/kg; Activity (Rattus norvegicus [8]): 27 mmHg; AUC [9]: 130 nM·h; Time (Rattus norvegicus [10]): 8 h; IC50 (Renin [2]): 0.00067 µM
4 | CC(=O)NCCc1ccccc1-c1onc([C@H]2CNCC[C@]2(OCC(O)CO)c2ccc(F)c(F)c2)c1Br (stereo partly drawn) | > 50 | 18 |  | > 60 | bioavailability [4]: 0%; clearance [5]: 4.2 L/h/kg; half-life [6]: 1.9 h; Vd [7]: 12 L/kg
5 | CC(=O)NCCc1ccccc1-c1onc([C@H]2CNCC[C@]2(C(N)=O)c2ccc(F)c(F)c2)c1Br |  |  | 0.22 | 30 | IC50 (Renin [2]): 0.0006 µM
6 | O[C@]1(c2ccc(F)c(F)c2)CCNC[C@@H]1c1onc(-c2cccc3ccccc23)c1Br | > 50 | 67 | 0.06 | 4.2 | 
7 | CC(=O)NCCc1ccccc1-c1noc([C@H]2CNCC[C@]2(O)c2ccc(F)c(F)c2)c1Br | 45 | 74 |  |  | 
8 | CC(=O)NCCc1cc(F)ccc1-c1onc([C@H]2CNCC[C@]2(O)c2ccc(F)c(F)c2)c1Br | 45 | 78 |  |  | IC50 (Renin [2]): 0.0007 µM
9 | CC(=O)NCCc1ccccc1-c1cc([C@H]2CNCC[C@]2(O)c2ccc(F)c(F)c2)no1 | 32 | 21 | 166 |  | IC50 (Renin [2]): 0.331 µM
10 | CC(=O)NCCc1ccccc1-c1onc([C@H]2CNCC[C@]2(O)c2ccc(F)c(F)c2)c1Br | 33 | 68 | 0.27 |  | bioavailability [4]: 16%; clearance [5]: 6.48 L/h/kg; half-life [6]: 5.7 h; Vd [7]: 36 L/kg; Activity (Rattus norvegicus [8]): 44 mmHg; AUC [9]: 140 nM·h; Time (Rattus norvegicus [10]): 18 h

Continued by falling IC50 (Cytochrome P450 3A4), values first:

Row | IC50 (Cytochrome P450 3A4) [µM] | inhibition at 10 µM (CYP3A4) [%] | IC50 (Renin [3]) [nM] | Compound | Ki [1] [µM] | further results
11 | 28 | 60 | 0.17 | CO[C@]1(c2ccc(F)c(F)c2)CCNC[C@@H]1c1noc(-c2ccccc2CCNC(C)=O)c1Br |  | 
12 | 20 | 77 |  | Cc1cccc(-c2noc([C@H]3CNCC[C@]3(O)c3ccc(F)c(F)c3)c2Br)c1C | 6 | 
13 | 20 |  |  | CC(=O)NCCc1ccccc1-c1ccc([C@H]2CNCC[C@@H]2c2ccc(F)c(F)c2)c(Cl)c1 |  | 
14 | 19 | 60 |  | O[C@]1(c2ccc(F)c(F)c2)CCNC[C@@H]1c1onc(-c2cccc(Cl)c2Cl)c1Br |  | 
15 | 18 | 76 | 1.14 | O[C@]1(c2ccc(F)c(F)c2)CCNC[C@@H]1c1onc(-c2ccccc2Cl)c1Br |  | 
16 | 17 | 60 |  | O[C@]1(c2ccc(F)c(F)c2)CCNC[C@@H]1c1cc(-c2c(Cl)cccc2Cl)on1 | 9.8 | IC50 (Renin [2]): > 9.5 µM
17 | 15 | 82 |  | O[C@]1(c2ccc(F)c(F)c2)CCNC[C@@H]1c1onc(-c2c(Cl)cccc2Cl)c1Br | 3.9 | 
18 | 13 | 75 |  | CC(=O)NCCc1ccccc1-c1onc([C@H]2CNCC[C@@H]2c2ccc(F)c(F)c2)c1Br | 19.5 | 
19 | 8 | 32 |  | CC(=O)NCCc1ccccc1-c1onc([C@H]2CNCC[C@]2(O)c2ccc(F)c(F)c2)c1C(C)=O |  | 
20 | 8 | 59 |  | O[C@]1(c2ccc(F)c(F)c2)CCNC[C@@H]1c1cc(-c2c(Cl)cccc2Cl)no1 | 2.8 | 
21 | 7 | 36 |  | O[C@]1(c2ccc(F)c(F)c2)CCNC[C@@H]1c1cc(-c2ccc(F)cc2Cl)no1 |  | IC50 (Renin [2]): > 9.5 µM
22 | 3 | 22 |  | O[C@]1(c2ccc(F)c(F)c2)CCNC[C@@H]1c1cc(-c2ccc(F)cc2Br)no1 | 1.7 | 
